Test results as given in ChEMBL document CHEMBL4765409, “Synthesis and biological evaluation of geniposide derivatives as potent and selective PTPlB inhibitors” (Eur J Med Chem, 2020).

Columns and labels:
[1] = molecular target: T1, Tyrosine-protein phosphatase non-receptor type 1 (Homo sapiens, UniProt P18031); assay: Inhibition of recombinant human PTP1B using pNPP as substrate measured after 30 mins
T1 sequence (P18031 whole entry): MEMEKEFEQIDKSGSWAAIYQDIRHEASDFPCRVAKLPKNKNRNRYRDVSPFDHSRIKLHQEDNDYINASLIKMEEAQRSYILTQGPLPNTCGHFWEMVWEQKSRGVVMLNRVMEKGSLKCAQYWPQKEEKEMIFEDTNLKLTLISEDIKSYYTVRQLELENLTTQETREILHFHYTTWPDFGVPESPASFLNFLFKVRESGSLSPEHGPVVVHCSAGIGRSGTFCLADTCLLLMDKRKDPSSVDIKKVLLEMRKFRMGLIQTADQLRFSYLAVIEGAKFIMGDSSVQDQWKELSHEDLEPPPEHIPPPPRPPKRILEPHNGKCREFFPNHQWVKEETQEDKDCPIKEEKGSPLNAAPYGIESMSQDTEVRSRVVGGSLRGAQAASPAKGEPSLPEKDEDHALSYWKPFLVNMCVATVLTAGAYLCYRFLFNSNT
Procedure, shortened: (§1)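 75 nM recombinant enzyme (PTP1B, TCPTP or SHP2) with 2.5 mM pNPP in 10 mM Tris, 25 mM NaCl, 1 mM EDTA, pH 7.1; compounds added from DMSO. Reaction run 30 min at room temperature, stopped with 2.0 N NaOH, pNP read at 405 nm. Sodium vanadate as positive control. IC50 from enzyme progress curves; means of triplicates, repeated twice.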

[2] = molecular target: T2, Tyrosine-protein phosphatase non-receptor type 1 (Homo sapiens) (UniProt P18031); assay: Inhibition of PTP1B in human HepG2 cells assessed as improvement in insulin-induced 2-NBDG uptake at 20 uM incubated for 24 hrs prior to compound washout followed by insulin stimulation for 20 mins and subsequent 2-NBDG addition measured after 60 mins by FACS analysis relative to control; format: cell-based
T2 sequence (whole entry): T1 sequence (P18031 whole entry)
Procedure, shortened: (§2)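 HepG2 cells in DMEM with 10% FBS and 1% penicillin-streptomycin, 5% CO2, 37 °C; 5×10^4 cells/well in 24-well plates. Compound exposure 24 h, then two PBS washes. Stimulated with 100 nM insulin for 20 min, then 50 μM 2-NBDG for 60 min. Uptake read by flow cytometry, FL1 channel; pioglitazone as positive control.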

[3] = molecular target: T2, Tyrosine-protein phosphatase non-receptor type 1 (Homo sapiens); assay: Inhibition of PTP1B in human HepG2 cells assessed as improvement in insulin-induced 2-NBDG uptake at 10 uM incubated for 24 hrs prior to compound washout followed by insulin stimulation for 20 mins and subsequent 2-NBDG addition measured after 60 mins by FACS analysis relative to control; format: cell-based; procedure, shortened: as §2
[4] = molecular target: T2, Tyrosine-protein phosphatase non-receptor type 1 (Homo sapiens); assay: Inhibition of PTP1B in human HepG2 cells assessed as improvement in insulin-induced 2-NBDG uptake at 5 uM incubated for 24 hrs prior to compound washout followed by insulin stimulation for 20 mins and subsequent 2-NBDG addition measured after 60 mins by FACS analysis relative to control; format: cell-based; procedure, shortened: as §2
CHO = assay: Cytotoxicity against CHO cells assessed as reduction in cell viability measured after 24 hrs by MTT assay; format: cell-based; conditions: Cricetulus griseus
Procedure, shortened: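 CHO cells in DMEM with 10% FBS and 1% penicillin-streptomycin, 5% CO2, 37 °C; 5×10^3 cells/well seeded, treated after 24 h with varying compound concentrations for 24 h. MTT then added for 4 h at 37 °C in the dark, medium removed, formazan dissolved in DMSO, OD read at 490 nm.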

CHO (Cricetulus griseus) = assay: Cytotoxicity against Chinese hamster CHO cells assessed as reduction in cell viability measured after 24 hrs by MTT assay
[5] = molecular target: T3, Tyrosine-protein phosphatase non-receptor type 2 (Homo sapiens, UniProt P17706); assay: Inhibition of recombinant human TCPTP using pNPP as substrate measured after 30 mins; procedure, shortened: as §1
T3 sequence (P17706 whole entry): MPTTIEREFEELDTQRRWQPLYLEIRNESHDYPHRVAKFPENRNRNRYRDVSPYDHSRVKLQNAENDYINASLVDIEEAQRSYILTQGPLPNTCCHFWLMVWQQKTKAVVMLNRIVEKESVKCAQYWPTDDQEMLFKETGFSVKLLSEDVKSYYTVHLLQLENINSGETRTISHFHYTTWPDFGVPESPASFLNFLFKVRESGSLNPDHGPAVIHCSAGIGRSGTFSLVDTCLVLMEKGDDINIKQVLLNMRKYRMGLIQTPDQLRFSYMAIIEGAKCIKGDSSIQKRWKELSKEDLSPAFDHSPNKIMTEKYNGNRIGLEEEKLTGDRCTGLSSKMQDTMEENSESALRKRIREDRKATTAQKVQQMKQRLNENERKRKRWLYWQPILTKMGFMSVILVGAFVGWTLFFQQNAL

[6] = molecular target: T4, Tyrosine-protein phosphatase non-receptor type 11 (Homo sapiens, UniProt Q06124); assay: Inhibition of recombinant SHP2 (unknown origin) using pNPP as substrate measured after 30 mins; procedure, shortened: as §1
T4 sequence (Q06124 whole entry): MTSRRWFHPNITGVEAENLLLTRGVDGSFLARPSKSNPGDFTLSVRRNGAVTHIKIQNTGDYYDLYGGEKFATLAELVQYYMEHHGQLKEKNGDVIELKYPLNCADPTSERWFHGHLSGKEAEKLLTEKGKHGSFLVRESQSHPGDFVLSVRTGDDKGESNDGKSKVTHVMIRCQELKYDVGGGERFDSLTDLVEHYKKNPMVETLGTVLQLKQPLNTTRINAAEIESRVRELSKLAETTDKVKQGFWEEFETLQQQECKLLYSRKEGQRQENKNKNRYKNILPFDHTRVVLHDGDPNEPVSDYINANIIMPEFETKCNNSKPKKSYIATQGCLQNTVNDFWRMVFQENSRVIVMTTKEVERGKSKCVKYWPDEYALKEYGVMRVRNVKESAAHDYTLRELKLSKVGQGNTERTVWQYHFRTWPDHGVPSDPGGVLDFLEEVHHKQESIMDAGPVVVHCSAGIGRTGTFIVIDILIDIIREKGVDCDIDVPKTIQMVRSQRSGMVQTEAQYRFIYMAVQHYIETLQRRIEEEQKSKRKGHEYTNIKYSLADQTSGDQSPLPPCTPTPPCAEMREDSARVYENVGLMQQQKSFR

[7] = molecular target: T1, Tyrosine-protein phosphatase non-receptor type 1; assay: Inhibition of recombinant human PTP1B (1 to 322 residues) expressed in Escherichia coli using IR5 (1142 to 1153, pY1146) as substrate by malachite green dye based colorimetric assay

Compound	IC50 [1] [µM]	IC50 (CHO) [µM]	IC50 (CHO (Cricetulus griseus)) [µM]	IC50 [5] [µM]	IC50 [6] [µM]	further results
CCOS(=O)(=O)/C=C/c1ccc(OCC2=CC[C@@H]3C(C(=O)OC)=CO[C@@H](OCc4ccccc4)[C@H]23)cc1	13.2	–	–	–	–	–
CCOS(=O)(=O)/C=C/c1ccc(CNC(=O)C2=CO[C@@H](O[C@@H]3O[C@H](COCc4ccccc4)[C@@H](OCc4ccccc4)[C@H](OCc4ccccc4)[C@H]3OCc3ccccc3)[C@@H]3C(COCc4ccccc4)=CC[C@H]23)cc1	0.35	> 200	> 200	–	–	inhibition [2]: 49.8%; inhibition [3]: 36.5%; inhibition [4]: 43.4%
COC(=O)C1=CO[C@@H](O[C@@H]2O[C@H](CO)[C@@H](O)[C@H](O)[C@H]2O)[C@@H]2C(CO)=CC[C@H]12 [GENIPOSIDE]	> 500	–	–	> 500	> 500	–
O=C(Nc1ccc(-c2ccccc2)cc1)C1=CO[C@@H](O[C@@H]2O[C@H](CO)[C@@H](O)[C@H](O)[C@H]2O)[C@@H]2C(CO)=CC[C@H]12	21.7	–	–	–	–	–
CC(C)(C)c1ccc(Oc2ccc(NC(=O)C3=CO[C@@H](O[C@@H]4O[C@H](CO)[C@@H](O)[C@H](O)[C@H]4O)[C@@H]4C(CO)=CC[C@H]34)cc2)cc1	17.7	–	–	> 100	> 100	–
CCO[C@@H]1OC=C(C(=O)OC)[C@H]2CC=C(CO)[C@@H]12	64.7	–	–	–	–	–
COC(=O)C1=CO[C@@H](O[C@@H]2O[C@H](COCc3ccccc3)[C@@H](OCc3ccccc3)[C@H](OCc3ccccc3)[C@H]2OCc2ccccc2)[C@@H]2C(COCc3ccccc3)=CC[C@H]12	0.68	42	> 200	–	–	–
O=C(Nc1ccccc1F)C1=CO[C@@H](O[C@@H]2O[C@H](CO)[C@@H](O)[C@H](O)[C@H]2O)[C@@H]2C(CO)=CC[C@H]12	20.8	–	–	–	–	–
CCOS(=O)(=O)/C=C/c1ccc(OCC2=CC[C@@H]3C(C(=O)Nc4ccc(Oc5ccc(Br)cc5Cl)cc4)=CO[C@@H](OCc4ccccc4)[C@H]23)cc1	0.41	> 200	> 200	1.29	3.97	inhibition [2]: 64.4%; inhibition [3]: 68.3%; inhibition [4]: 43.8%
O=C(Nc1ccc(Oc2ccccc2)cc1)C1=CO[C@@H](O[C@@H]2O[C@H](COCc3ccccc3)[C@@H](OCc3ccccc3)[C@H](OCc3ccccc3)[C@H]2OCc2ccccc2)[C@@H]2C(COCc3ccccc3)=CC[C@H]12	0.4	> 200	> 200	–	–	–
COC(=O)C1=CO[C@@H](OC)[C@@H]2C(CO)=CC[C@H]12	236	–	–	–	–	–
COC(=O)C1=CO[C@@H](O)[C@@H]2C(CO)=CC[C@H]12 [GENIPIN]	> 500	–	–	> 500	> 500	–
COC(=O)C1=CO[C@@H](OCc2ccccc2)[C@@H]2C(CO)=CC[C@H]12	40.3	–	–	–	–	–
CCOS(=O)(=O)/C=C/c1ccc(OCC2=CC[C@@H]3C(C(=O)Nc4ccc(Oc5ccc6ccccc6c5)cc4)=CO[C@@H](OC)[C@H]23)cc1	0.75	> 200	> 200	–	–	–
O=C1C[C@@H](O[C@@H]2O[C@H](CO)[C@@H](O)[C@H](O)[C@H]2O)CO1	5.8	–	–	> 50	> 50	IC50 [7]: 5.14 µM
CCOS(=O)(=O)/C=C/c1ccc(OCC2=CC[C@@H]3C(C(=O)Nc4ccc(Oc5ccccc5)cc4)=CO[C@@H](OC)[C@H]23)cc1	2.67	> 200	> 200	–	–	–
CCOS(=O)(=O)/C=C/c1ccc(OCC2=CC[C@@H]3C(C(=O)Nc4ccc(Oc5ccc(-c6ccccc6)cc5)cc4)=CO[C@@H](OC)[C@H]23)cc1	0.43	> 200	> 200	0.95	1.24	inhibition [2]: 69.6%; inhibition [3]: 68%; inhibition [4]: 38.6%
CCOS(=O)(=O)/C=C/c1ccc(OCC2=CC[C@@H]3C(C(=O)Nc4ccc(Oc5ccccc5)cc4)=CO[C@@H](OCc4ccccc4)[C@H]23)cc1	0.99	62	> 200	–	–	–
O=C(Nc1ccc(Oc2ccccc2)cc1)C1=CO[C@@H](O[C@@H]2O[C@H](CO)[C@@H](O)[C@H](O)[C@H]2O)[C@@H]2C(CO)=CC[C@H]12	25.2	–	–	–	–	–
O=C(Nc1ccccc1)C1=CO[C@@H](O[C@@H]2O[C@H](CO)[C@@H](O)[C@H](O)[C@H]2O)[C@@H]2C(CO)=CC[C@H]12	> 100	–	–	–	–	–
COc1ccccc1NC(=O)C1=CO[C@@H](O[C@@H]2O[C@H](CO)[C@@H](O)[C@H](O)[C@H]2O)[C@@H]2C(CO)=CC[C@H]12	50.8	–	–	–	–	–
CCOS(=O)(=O)/C=C/c1ccc(OCC2=CC[C@@H]3C(C(=O)Nc4ccc(Oc5ccc(Br)cc5Cl)cc4)=CO[C@@H](OC)[C@H]23)cc1	1.05	> 200	> 200	–	–	–
CCc1ccccc1NC(=O)C1=CO[C@@H](O[C@@H]2O[C@H](CO)[C@@H](O)[C@H](O)[C@H]2O)[C@@H]2C(CO)=CC[C@H]12	18.3	–	–	> 100	> 100	–
CCc1ccc(CCOc2ccc(CC3SC(=O)NC3=O)cc2)nc1 (stereo not drawn)	–	–	–	–	–	inhibition [2]: 63.5%; inhibition [3]: 46%; inhibition [4]: 33.8%
O=C(O)C1=CO[C@@H](O[C@@H]2O[C@H](COCc3ccccc3)[C@@H](OCc3ccccc3)[C@H](OCc3ccccc3)[C@H]2OCc2ccccc2)[C@@H]2C(COCc3ccccc3)=CC[C@H]12	0.38	> 200	> 200	1.32	3.32	–
